Experimental data published in ChEMBL document CHEMBL5260806, “Hydrogen peroxide activated quinone methide precursors with enhanced DNA cross-linking capability and cytotoxicity towards cancer cells” (Eur J Med Chem, 2017).
pIC50: −log10 of the molar value.

Assays:
MDA-MB-435 [1] = test: Anticancer activity against human MDA-MB-435 cells assessed as cell growth inhibition at 10 uM incubated for 48 hrs by sulforhodamine B assay; type: functional; details: read-out: GI
Method in brief: (§1)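 NCI DTP 60-cell-line screen run at National Cancer Institute. Cells grown in RPMI 1640 with 5% fetal bovine serum and 2 mM L-glutamine, seeded at 5,000–40,000 cells/well depending on doubling time. Single-dose screen at 10 µM gives growth percentage; dose-response series gives GI50.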

LOX IMVI = test: Anticancer activity against human LOX IMVI cells assessed as cell growth inhibition incubated for 48 hrs by sulforhodamine B assay; type: functional
Method in brief: (§2)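 NCI-60 screen: cell lines grown in RPMI 1640 with 5% FBS and 2 mM L-glutamine, plated in 96-well plates at 5,000–40,000 cells/well depending on doubling time. Each line has one single-dose arm at 10 µM and one dose-response arm giving GI50.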

UO-31 = test: Anticancer activity against human UO-31 cells assessed inhibition of cell growth after 48 hrs by CellTiter-Glo luminescent assay; type: functional, cell-based; details: UO-31, 48 h
Method in brief: (§3)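 Renal lines grown in RPMI 1640 with 5% FBS and 2 mM L-glutamine, seeded into 384-well plates at 5,000–10,000 cells/well, held 2–3 h at 37 °C, 5% CO2. DMSO stocks (20 mM) serially halved ten times and added at 1:100. Cells exposed 48 h at 37 °C; CellTiter-Glo added, 10 min at room temperature, luminescence read.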

SF-295 = test: Anticancer activity against human SF-295 cells assessed as cell growth inhibition incubated for 48 hrs by sulforhodamine B assay; type: functional; method in brief: as §1
DNA [2] = test: Induction of [32P]-labeled 49-mer oligonucleotide duplex DNA 25 (unknown origin) interstrand cross-linking at 2 mM for 48 hrs in presence of 2mM H2O2 by PAGE; type: functional
RPMI-8226 = test: Anticancer activity against human RPMI-8226 cells assessed as cell growth inhibition incubated for 48 hrs by sulforhodamine B assay; type: functional; method in brief: as §1
Malme-3M = test: Anticancer activity against human Malme-3M cells assessed as cell growth inhibition incubated for 48 hrs by sulforhodamine B assay; type: functional; method in brief: as §1
SK-MEL-28 [3] = test: Anticancer activity against human SK-MEL-28 cells assessed as cell growth inhibition incubated for 48 hrs by sulforhodamine B assay; type: functional; method in brief: as §1
[4] = Toxicity in healthy human lymphocytes assessed as reduction in cell viability at 10 uM after 24 hrs by Annexin/PI staining based fluorescence assay; details: lymphocyte
Method in brief: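 Normal donor lymphocytes (n=2) isolated from peripheral blood by Ficoll-hypaque, in RPMI with 10% autologous plasma. Exposed to 10 µM for 24 h; % viable cells by annexin/PI binding.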

HOP-62 [5] = test: Anticancer activity against human HOP-62 cells assessed as cell growth inhibition incubated for 48 hrs by sulforhodamine B assay; type: functional; method in brief: as §2
Hs-578T = test: Anticancer activity against human Hs-578T cells assessed as cell growth inhibition at 10 uM incubated for 48 hrs by sulforhodamine B assay; type: functional; details: read-out: GI; method in brief: as §2
MDA-MB-435 [6] = test: Anticancer activity against human MDA-MB-435 cells assessed as cell growth inhibition incubated for 48 hrs by sulforhodamine B assay; type: functional; method in brief: as §1
A498 = test: Anticancer activity against human A498 cells assessed inhibition of cell growth after 48 hrs by CellTiter-Glo luminescent assay; type: functional, cell-based; details: A498, 48 h
Method in brief: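 Human tumour cells kept in RPMI 1640 with 5% FBS and 2 mM L-glutamine, seeded at 5,000–10,000 cells/well and left 2–3 h at 37°C, 5% CO2. Drugs taken from 20 mM DMSO stocks, serially halved ten times in DMSO, then added at 1:100 dilution. Cells exposed for 48 h at 37°C. Viability read by CellTiter-Glo luminescence after 10 min at room temperature.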

SNB-75 [7] = test: Anticancer activity against human SNB-75 cells assessed as cell growth inhibition incubated for 48 hrs by sulforhodamine B assay; type: functional
CCRF-CEM = test: Anticancer activity against human CCRF-CEM cells assessed as cell growth inhibition incubated for 48 hrs by sulforhodamine B assay; type: functional; method in brief: as §2
SN12C [8] = test: Anticancer activity against human SN12C cells assessed inhibition of cell growth after 48 hrs by CellTiter-Glo luminescent assay; type: functional, cell-based; method in brief: as §3
SW-620 = test: Anticancer activity against human SW620 cells assessed as cell growth inhibition at 10 uM incubated for 48 hrs by sulforhodamine B assay; type: functional; details: read-out: GI
SNB-75 [9] = test: Anticancer activity against human SNB-75 cells assessed as cell growth inhibition at 10 uM incubated for 48 hrs by sulforhodamine B assay; type: functional; details: read-out: GI
SN12C [10] = test: Anticancer activity against human SN12C cells assessed as cell growth inhibition at 10 uM incubated for 48 hrs by sulforhodamine B assay; type: functional; details: read-out: GI
SF-539 = test: Anticancer activity against human SF-539 cells assessed as cell growth inhibition incubated for 48 hrs by sulforhodamine B assay; type: functional; method in brief: as §1
SK-MEL-28 [11] = test: Anticancer activity against human SK-MEL-28 cells assessed as cell growth inhibition at 10 uM incubated for 48 hrs by sulforhodamine B assay; type: functional; details: read-out: GI; method in brief: as §1
OVCAR-3 = test: Anticancer activity against human OVCAR-3 cells assessed as cell growth inhibition at 10 uM incubated for 48 hrs by sulforhodamine B assay; type: functional; details: read-out: GI; method in brief: as §1
HOP-62 [12] = test: Anticancer activity against human HOP-62 cells assessed as cell growth inhibition at 10 uM incubated for 48 hrs by sulforhodamine B assay; type: functional; details: read-out: GI; method in brief: as §2
MDA-MB-231 [13] = test: Anticancer activity against human MDA-MB-231 cells assessed as cell growth inhibition at 10 uM incubated for 48 hrs by sulforhodamine B assay; type: functional; details: read-out: GI; method in brief: as §1
MCF7 = test: Anticancer activity against human MCF7 cells assessed as cell growth inhibition incubated for 48 hrs by sulforhodamine B assay; type: functional; method in brief: as §1
IGROV-1 = test: Anticancer activity against human IGROV-1 cells assessed as cell growth inhibition at 10 uM incubated for 48 hrs by sulforhodamine B assay; type: functional; details: read-out: GI; method in brief: as §2
DNA [14] = test: Potentiation of H2O2 induced [32P]-labeled 49-mer oligonucleotide duplex DNA 25 (unknown origin) interstrand cross-linking at pH 8 in phosphate buffer solution assessed as rate constant and measured for 24 hrs by PAGE analysis; type: functional
MDA-MB-468 = test: Anticancer activity against human MDA-MB-468 cells assessed inhibition of cell growth after 48 hrs by CellTiter-Glo luminescent assay; type: functional, cell-based; details: MDA-MB-468, 48 h
Method in brief: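 Cells grown in RPMI 1640 with 5% fetal bovine serum and 2 mM L-glutamine, seeded at 5,000–10,000 cells/well in 384-well plates, preincubated 2–3 h at 37°C, 5% CO2. DMSO stocks (20 mM) serially diluted 2-fold ten times, then added at 1:100. Exposure 48 h at 37°C. Viability read by CellTiter-Glo luminescence after 10 min at room temperature; IC50 derived.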

CAKI-1 = test: Anticancer activity against human CAKI-1 cells assessed as cell growth inhibition incubated for 48 hrs by sulforhodamine B assay; type: functional; method in brief: as §2
UACC-257 = test: Anticancer activity against human UACC-257 cells assessed as cell growth inhibition at 10 uM incubated for 48 hrs by sulforhodamine B assay; type: functional; details: read-out: GI
MDA-MB-231 [15] = test: Anticancer activity against human MDA-MB-231 cells assessed as cell growth inhibition incubated for 48 hrs by sulforhodamine B assay; type: functional; method in brief: as §1
SK-OV-3 = test: Anticancer activity against human SK-OV-3 cells assessed as cell growth inhibition incubated for 48 hrs by sulforhodamine B assay; type: functional

With `COc1cc(CBr)c(B2OC(C)(C)C(C)(C)O2)c(CBr)c1` the inhibition of growth at 10 µM (MDA-MB-435 [1]) was < 50%, the GI50 (LOX IMVI) was 2000 nM and the pIC50 (UO-31) was 4.97. The GI50 (SF-295) was 2000 nM, the Activity (DNA [2]) was 36% and the GI50 (RPMI-8226) was 2000 nM. For the same compound, the GI50 (Malme-3M) was 2000 nM, the GI50 (SK-MEL-28 [3]) was 2000 nM and the Activity [4] was “Non-Toxic”. The GI50 (HOP-62 [5]) was 2000 nM, the inhibition of growth at 10 µM (Hs-578T) was < 50% and the GI50 (MDA-MB-435 [6]) was 2000 nM. For the same compound, the pIC50 (A498) was 4.74, the GI50 (SNB-75 [7]) was 2000 nM and the GI50 (CCRF-CEM) was 2000 nM. The pIC50 (SN12C [8]) was 4.73, the inhibition of growth at 10 µM (SW-620) was < 50% and the inhibition of growth at 10 µM (SNB-75 [9]) was < 50%. The inhibition of growth at 10 µM (SN12C [10]) was < 50%, the GI50 (SF-539) was 2000 nM and the inhibition of growth at 10 µM (SK-MEL-28 [11]) was < 50%. For the same compound, the inhibition of growth at 10 µM (OVCAR-3) was < 50%, the inhibition of growth at 10 µM (HOP-62 [12]) was < 50% and the inhibition of growth at 10 µM (MDA-MB-231 [13]) was < 50%. The GI50 (MCF7) was 2000 nM, the inhibition of growth at 10 µM (IGROV-1) was < 50% and the Ka (DNA [14]) was 0.000237 s⁻¹. The pIC50 (MDA-MB-468) was 5.05, the GI50 (CAKI-1) was 2000 nM and the inhibition of growth at 10 µM (UACC-257) was < 50%. It also gave a GI50 (MDA-MB-231 [15]) of 2000 nM and a GI50 (SK-OV-3) of 2000 nM.
